Bioassay records deposited in PubChem by several laboratories.
RanGTP-Imp inh = disruptors of Ran-importin-beta complex formation – biochemical, FRET, CFP-Ran, YFP-importin-beta, homogeneous, primary screen; AID 2216; cell-free CFP-Ran/YFP-importin-beta FRET ratio; inhibition, % (test concentration not listed); 300,000 tested, 1.1% active;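 active means more than half of the replicate wells show a fall in the fluorescence ratio signal beyond about 16%, limit read from the data, passing the limit was not always enough; inconclusive means exactly half of the replicate wells pass the set limit; inactive means fewer than half of replicates pass the limit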;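 further: 0% = DMSO wells and 100% = Ran loaded with GDP instead of GTP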
Runt-CBFb FRET = inhibitors of human RUNX1 Runt domain binding to CBFb | Q01196+Q13951 | Cerulean-Runt/Venus-CBFb FRET ratio 530/480, 1 h | inhibition, % at 20 µM | 220,000 tested, 0.46% active;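 active means inhibition over about 50% at 20 µM in the single-dose screen, limit read from the data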;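 further: 0% = DMSO wells and 100% = excess unlabeled CBFb competitor control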
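Measured by: fluorescence energy transfer, 422 nm excitation, 530/480 nm emission; Assay system: Cerulean-Runt domain; Medium: Tris pH 7.5 buffer with BSA; Measure: loss of energy transfer signal; Controls: 5 µM unlabeled CBFb as full-inhibition high control; Incubation: protein complex preformed 1 h, compound exposure 1 h, room temperature, dark.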
Runt-SMMHC FRET = inhibitors of human RUNX1 Runt domain binding to CBFb-SMMHC | Cerulean-Runt/Venus-CBFb-SMMHC FRET ratio 530/480, 1 h | AID 1434 | inhibition, % at 20 µM | 220,000 tested, 0.74% active | Q01196+Q13951;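 active means mean inhibition across duplicate retests at 20 µM reaching about 50%, limit read from the data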;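 further: 0% = DMSO wells and 100% = wells with excess untagged CBFb-SMMHC; inhibitors lower the FRET ratio by blocking Runt binding to CBFb-SMMHC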
PERK inh = human PERK inhibition, primary cell-based screen. CHO PERK-DD fusion, SEAP luminescence translation reporter. inhibition, % at 5.6 µM. 220,000 tested, 0.17% active. Q9NZJ5. AID 1416;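 active means inhibition above the mean inhibition of all tested compounds plus 3 SD, set separately per screening campaign, cut at about 2.9% in these data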;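 further: PERK kinase domain activated by AP20187 dimerizer at 100 nM; 0% = DMSO with dimerizer and 100% = rapamycin at 8.4 µM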
eIF4E-4G inh = inhibitors of eIF4E and eIF4G interaction in translation initiation; TR-FRET eIF4E-eIF4GI(517-606) binding, 2 h; inhibition, % at 21.7 µM; 220,000 tested, 0.37% active; AID 782;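 active means inhibition above about 30%, limit read from the data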;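 further: 0% = full FRET control wells and 100% = background wells lacking eIF4GI fragment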
Hck Nef HTS = blocks Nef-activated human Hck kinase; Recombinant Hck-YEEI plus Nef, Z-Lyte FRET kinase assay; inhibition, % at 20 µM; 220,000 tested, 0.68% active;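 active means Hck-Nef kinase inhibition above about 50%, limit read from the data; inactive means inhibition below that limit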;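 further: 0% = DMSO with Hck plus Nef and 100% = Hck alone without Nef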
Target sequence (P08631 whole entry, looked up): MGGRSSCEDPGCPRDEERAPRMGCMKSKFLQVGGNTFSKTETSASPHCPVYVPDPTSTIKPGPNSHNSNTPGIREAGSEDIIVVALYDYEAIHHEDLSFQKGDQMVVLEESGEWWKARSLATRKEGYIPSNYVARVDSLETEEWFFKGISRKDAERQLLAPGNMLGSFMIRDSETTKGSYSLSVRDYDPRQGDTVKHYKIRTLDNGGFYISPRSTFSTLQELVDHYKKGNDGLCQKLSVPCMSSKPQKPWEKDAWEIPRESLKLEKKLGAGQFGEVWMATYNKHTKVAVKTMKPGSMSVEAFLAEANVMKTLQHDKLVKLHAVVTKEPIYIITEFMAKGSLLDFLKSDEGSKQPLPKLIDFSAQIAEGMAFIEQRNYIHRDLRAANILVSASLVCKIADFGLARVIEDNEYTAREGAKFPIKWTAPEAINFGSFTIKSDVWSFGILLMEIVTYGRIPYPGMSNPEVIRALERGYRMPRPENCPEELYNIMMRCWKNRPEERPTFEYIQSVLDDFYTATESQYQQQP
Numbers without * were called inactive; ? = inconclusive; / = not tested or not shown. Hits are enriched below; roughly 2.2% of the tested compounds scored in any of these assays.

SMILES	RanGTP-Imp inh	Runt-CBFb FRET	Runt-SMMHC FRET	PERK inh	eIF4E-4G inh	Hck Nef HTS
Cc1ccc(C)c(OCCn2cc(/C=C(\C#N)C(=O)NCc3ccco3)c3ccccc32)c1	4.4	18.9	63.1*	-0.1	-1.8	3.0
Cc1cccn2c(=O)c3cc(C#N)c(=NC(=O)c4ccco4)n(Cc4ccco4)c3nc12	119.9*	9.6	88.1*	-0.8	10.3	22.5
Cc1ccc(CNC(=O)CS(=O)Cc2nc(-c3cccs3)oc2C)cc1 (stereo not drawn)	0.8	-0.4	-1.9	1.1	-0.6	1.4
CCN1C(=O)CSC1=Nc1ccc(Cl)c(Cl)c1	1.1	/	/	/	/	/
COc1cc2ncnc(NCCc3ccccc3)c2cc1OC	1.0	1.3	-4.8	-0.4	5.5	58.9*
Nc1nonc1C(=O)N1CCCCC1	0.7	0.1	2.8	-0.3	4.3	15.1
CN(C)CCN1C(=O)C(=O)/C(=C(/O)c2ccc3c(c2)OCCO3)C1c1ccccn1 (stereo not drawn)	24.3*	1.7	-1.1	-0.6	-2.1	13.9
O=C(C[n+]1ccccc1)N/N=C/c1ccco1	2.4	1.6	-1.1	-0.2	-1.8	16.5
CCN(CC)c1ccc(C(=O)O)cc1	6.5	-1.3	3.1	0.0	0.8	0.7
O=C(Oc1ccc(C(=S)N2CCOCC2)cc1Br)c1cc(Cl)ccc1Cl	1.3	/	-3.9	1.1	-8.7	-0.1
CNC(=S)Nc1ccc([N+](=O)[O-])c(C)c1	0.3	1.0	-0.8	-0.4	1.0	10.9
Cc1ccc(CNc2ccc3c(c2)ncn3C)cc1	15.8*	21.0	7.0	1.0	1.7	1.4
N#Cc1c2c(c(-n3cnc4ccccc43)n3c1nc1ccccc13)CCC2	-1.4	/	-69.2	1.1	-9.6	2.5
CCCCC[C@H](O)/C=C/[C@H]1C=CC(=O)[C@@H]1C/C=C\CCCC(=O)O	/	7.0	0.1	0.8	8.7	56.8*
Cc1nc2nc(-c3ccc(F)cc3)cn2nc1C	95.2*	/	/	/	/	/
CCOC(=O)CN=C/C(C(C)=O)=C(/C)O	62.7*	0.6	0.0	0.2	9.8	3.5
CCn1c(-c2cccn(Cc3ccccc3)c2=O)n[nH]c1=S	1.6	7.3	6.5	-0.2	-4.2	14.4
N#Cc1c(NCCN)nc(NCc2ccccc2)c2c1CCN(Cc1ccccc1)C2	/	27.0	/	-1.5	/	5.3
Cc1ccc(NC(=O)c2ccc(C#CC3(O)CCCCC3)cc2)cc1C	-2.4	2.4	-0.1	2.2	-0.9	0.5
CC1(C)CC(=O)C=C(Nc2ccc3c(c2)OCCO3)C1	25.8*	-2.8	-2.7	0.6	2.4	2.6
Cc1ccc(-c2nc(NCCCO)c3ccccc3n2)cc1	7.6	/	/	/	/	/
CCN1C(=O)/C(=C/N2CCc3ccccc32)SC1=S	27.8*	-72.2	61.6	0.5	4.2	9.0
Cc1cccc(OCC(=O)NCC(=O)N/N=C/c2ccc([N+](=O)[O-])cc2)c1	-4.0	-1.7	-0.4	-0.4	-2.0	23.2
N#CC1=C(N)SC(N)=C(C#N)C1c1ccc([N+](=O)[O-])cc1	-2.0	41.0	41.0	1.2	-6.8	3.7
Cc1ccc(Nc2nc(-c3c(C)nc4ccccn34)cs2)cc1	?	3.5	-2.6	-0.8	4.8	1.2
SMILES	RanGTP-Imp inh	Runt-CBFb FRET	Runt-SMMHC FRET	PERK inh	eIF4E-4G inh	Hck Nef HTS
CC(C)Cn1nc(NC(=O)c2cccs2)c2cc3ccccc3nc21	63.9*	33.5	56.8*	-1.9	6.0	-74.4
C=CCN=C(CC)C1=C(O)CCCC1=O	4.4	2.7	5.6	0.9	3.9	1.3
Cc1cc(C)nc(SCC(=O)N2CCc3ccccc32)n1	1.3	/	/	/	/	/
Cc1ncc(CO)c(/C=N/NC(=O)c2cc3c(s2)CCCC3)c1O	49.8*	31.9	91.9*	0.4	-2.1	-79.9
COCC(=O)Oc1c(Sc2ccccc2[N+](=O)[O-])c(C)nn1C(C)(C)C	-0.2	8.2	-2.0	-0.1	41.2*	24.5
O=C(CN1CCN(Cc2ccccc2)CC1)Nc1cccc(C(F)(F)F)c1	0.6	-3.3	-2.8	0.4	4.6	0.5
Cc1cc(C)n(CCO)c(=O)n1	1.5	0.0	-0.2	0.8	1.2	0.8
Cc1ccc(NS(=O)(=O)c2ccc3c(c2)NC(=O)CO3)cc1Cl	28.1	/	/	/	/	/
COC(=O)[C@H](CC(C)C)NC(=O)CCc1nnc(COc2ccccc2)o1	-2.1	2.6	-1.8	0.7	1.0	-0.7
O=C(CN1C(=O)/C(=C2\SC(=S)N(C3CCS(=O)(=O)C3)C2=O)c2ccccc21)Nc1ccccc1 (stereo not drawn)	/	11.0	-7.0	0.8	11.4	30.9
O=C(CCn1[nH]c(=O)c2ccccc2c1=O)NCCO	4.1	-0.4	1.2	-0.2	35.3*	-0.3
CN1CCc2c(sc3c2C(=O)NC(c2cn(Cc4ccccc4)c4ccccc24)N3)C1 (stereo not drawn)	59.6*	63.2*	70.1*	-1.1	-15.5	14.3
COc1ccc2[nH]c3c(NCCC4=CCCCC4)ncnc3c2c1	2.2	/	-1.5	1.6	6.1	91.6*
Cc1cccn2c(=O)c3cc(C(=O)NC4CCCC4)c(=N)n(Cc4ccc(F)cc4)c3nc12	178.3*	/	/	/	/	/
Cc1cccn2c(=O)c3cc(C(N)=S)c(=N)n(CCCOC(C)C)c3nc12	173.9*	56.8*	65.3*	-1.2	-7.5	26.6
COc1ccc(CC(=O)Nc2nn(C)c3nc4c(C)cccc4cc23)cc1	5.7	11.0	72.3*	0.3	-8.1	19.0
CC1(C)CC(=O)C=C(Nc2ccc(O)c(C(=O)O)c2)C1	-2.6	/	/	/	/	/
CC(C)CCN1CCN(Cc2ccc(C#CC(C)(C)O)s2)CC1CCO (stereo not drawn)	3.3	-0.8	1.9	0.2	-2.0	28.0
O=C(NC(=S)N1CCN(C2CCCCC2)CC1)c1ccccc1	-1.6	1.0	0.9	-1.0	-0.2	12.9
CCOc1ccc(C2C(C#N)=C(N)SC(N)=C2C#N)cc1OC	26.1*	5.7	-6.7	-0.3	4.5	5.9
CC(C)(C)N1CCC1CN (stereo not drawn)	/	-0.8	-1.8	4.5*	0.3	14.9
Cc1cccn2c(=O)c3cc(C#N)c(=NC(=O)c4ccccc4)n(Cc4ccco4)c3nc12	110.5*	/	/	/	/	/
Cc1ccc(NC(=O)CSc2ncc(S(=O)(=O)c3ccccc3)c(=O)[nH]2)cc1C	1.2	2.1	-5.1	0.5	2.3	1.9
Cc1ccc(S(=O)(=O)C(C#N)c2nc3ccccc3nc2N2CCN(C)CC2)cc1 (stereo not drawn)	64.2*	56.7*	78.7*	0.5	2.5	-2.7
